Data: ChEMBL document CHEMBL1123192 (J Med Chem, 1986)

What was measured:
[1] = molecular target: Beta-2 adrenergic receptor (Cavia porcellus, UniProt Q8K4Z4); assay: The compound was evaluated for the antagonistic activity against beta-2 adrenergic receptor.; assay type: functional; details: read-out: pA2 (converted)
Procedure, shortened: (§1)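 Isolated tissue suited to each receptor test, held in 10-mL organ baths of Krebs-Henseleit solution at 37 °C and gassed with 95% O2/5% CO2. Antagonism was judged by how several concentrations of test agent altered a cumulative concentration-response curve to a receptor-specific agonist.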

[2] = molecular target: Beta-1 adrenergic receptor (Cavia porcellus, UniProt B0FL73); assay: The compound was evaluated for the antagonistic activity against beta-1 adrenergic receptor.; assay type: functional; details: read-out: pA2 (converted); procedure, shortened: as §1
[3] = organism: Cavia porcellus; assay: Beta-2-adrenoceptor ISA (intrinsic sympathomimetic activity)was measured as relaxant effect against a PGF2-alpha contracted guinea pig trachea at 1x10E-5 M; assay type: functional
[4] = molecular target: T1, Adrenergic receptor alpha-2 (Rattus norvegicus, UniProt P22086+P19328+P22909); assay: The compound was evaluated for the antagonistic activity against alpha-2 adrenergic receptor.; assay type: functional
T1 sequence (P22086 whole entry): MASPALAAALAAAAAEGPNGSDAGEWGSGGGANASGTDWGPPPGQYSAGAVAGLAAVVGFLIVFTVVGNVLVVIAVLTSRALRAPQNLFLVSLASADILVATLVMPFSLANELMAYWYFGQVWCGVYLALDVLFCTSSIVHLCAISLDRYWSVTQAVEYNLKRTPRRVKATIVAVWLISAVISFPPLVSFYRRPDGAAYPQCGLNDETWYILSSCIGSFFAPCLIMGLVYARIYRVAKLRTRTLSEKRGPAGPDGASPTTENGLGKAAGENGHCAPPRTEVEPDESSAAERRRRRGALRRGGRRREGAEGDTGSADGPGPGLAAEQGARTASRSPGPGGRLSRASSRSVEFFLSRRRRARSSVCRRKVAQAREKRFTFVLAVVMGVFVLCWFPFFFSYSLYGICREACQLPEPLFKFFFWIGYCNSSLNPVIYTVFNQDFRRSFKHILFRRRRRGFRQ
T1 sequence (P19328 whole entry): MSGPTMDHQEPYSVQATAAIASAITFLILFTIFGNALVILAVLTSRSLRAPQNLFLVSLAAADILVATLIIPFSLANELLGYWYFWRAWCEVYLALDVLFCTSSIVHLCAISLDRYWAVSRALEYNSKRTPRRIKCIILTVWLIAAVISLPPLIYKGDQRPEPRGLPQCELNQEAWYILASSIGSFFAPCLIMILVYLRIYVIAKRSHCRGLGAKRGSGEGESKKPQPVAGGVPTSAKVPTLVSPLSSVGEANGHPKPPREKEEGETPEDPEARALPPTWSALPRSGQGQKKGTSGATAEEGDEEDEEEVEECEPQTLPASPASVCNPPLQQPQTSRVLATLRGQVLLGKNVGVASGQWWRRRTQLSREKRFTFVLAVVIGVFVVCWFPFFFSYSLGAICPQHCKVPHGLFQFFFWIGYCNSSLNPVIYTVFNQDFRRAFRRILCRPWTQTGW
T1 sequence (P22909 whole entry): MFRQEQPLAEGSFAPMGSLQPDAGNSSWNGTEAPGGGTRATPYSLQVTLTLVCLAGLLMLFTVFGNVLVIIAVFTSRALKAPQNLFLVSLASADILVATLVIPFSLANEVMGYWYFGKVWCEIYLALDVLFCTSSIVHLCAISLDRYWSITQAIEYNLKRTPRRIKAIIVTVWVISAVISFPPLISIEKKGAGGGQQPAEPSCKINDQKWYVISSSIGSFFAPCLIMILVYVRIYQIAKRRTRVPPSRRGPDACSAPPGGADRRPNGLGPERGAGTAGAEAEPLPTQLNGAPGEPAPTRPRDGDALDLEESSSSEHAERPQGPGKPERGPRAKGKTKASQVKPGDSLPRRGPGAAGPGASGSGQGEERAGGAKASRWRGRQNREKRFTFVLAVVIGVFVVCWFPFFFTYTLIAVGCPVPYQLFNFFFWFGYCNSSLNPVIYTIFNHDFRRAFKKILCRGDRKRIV

[5] = tested on: Rattus norvegicus; assay: Maximal change in mean arterial blood pressure (MABP) measured as pretreatment value at dose of 50 mg/kg in SHR; assay type: functional
Procedure, shortened: (§2)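 Spontaneously hypertensive rats; test agent dissolved or dispersed in 0.5% methylcellulose and given by gastric gavage at 5 mL/kg after a 1-h equilibration. Doses ranged from 1 to 100 mg/kg, with 4–8 animals per dose. MABP and HR were monitored for 4 h. Pretreatment values and maximal % change were recorded, and maximal changes were compared with vehicle by Dunnett's t test.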

[6] = tested on: Rattus norvegicus; assay: Maximal change in heart rate (HR) measured as % change from pretreatment value at dose of 50 mg/kg in SHR; assay type: functional; procedure, shortened: as §2
[7] = tested on: Rattus norvegicus; assay: Maximal change in mean arterial blood pressure (MABP) measured as % change from pretreatment value at dose of 50 mg/kg in SHR; assay type: functional; procedure, shortened: as §2
[8] = tested on: Rattus norvegicus; assay: Maximal change in heart rate (HR) measured as pretreatment value at dose of 50 mg/kg in SHR; assay type: functional; procedure, shortened: as §2
[9] = molecular target: Beta-1 adrenergic receptor (Cavia porcellus) (UniProt B0FL73); assay: Beta-1-adrenoceptor ISA (intrinsic sympathomimetic activity)using the guinea pig right atria was measured as % increase of positive chronotropic effect (basal spontaneous beating rate) at 1x10E-6 M; assay type: functional
[10] = molecular target: T2, Adrenergic receptor alpha-1 (Homo sapiens, UniProt P35348+P25100+P35368); assay: The compound was evaluated for the antagonistic activity against alpha-1 adrenergic receptor.; assay type: functional, Oryctolagus cuniculus; procedure, shortened: as §1
T2 sequence (P35348 whole entry): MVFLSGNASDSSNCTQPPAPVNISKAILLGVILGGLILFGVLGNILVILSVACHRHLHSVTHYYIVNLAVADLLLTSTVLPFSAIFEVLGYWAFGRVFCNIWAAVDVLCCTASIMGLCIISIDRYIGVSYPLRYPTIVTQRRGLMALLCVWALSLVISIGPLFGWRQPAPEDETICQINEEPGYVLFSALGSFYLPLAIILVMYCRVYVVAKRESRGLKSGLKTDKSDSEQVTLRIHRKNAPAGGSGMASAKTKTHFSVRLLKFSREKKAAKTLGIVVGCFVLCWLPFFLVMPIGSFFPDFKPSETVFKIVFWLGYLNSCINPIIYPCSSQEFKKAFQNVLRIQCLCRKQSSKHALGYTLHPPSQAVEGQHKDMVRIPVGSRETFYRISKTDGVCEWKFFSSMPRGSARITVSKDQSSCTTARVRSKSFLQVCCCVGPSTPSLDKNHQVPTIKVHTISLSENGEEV
T2 sequence (P25100 whole entry): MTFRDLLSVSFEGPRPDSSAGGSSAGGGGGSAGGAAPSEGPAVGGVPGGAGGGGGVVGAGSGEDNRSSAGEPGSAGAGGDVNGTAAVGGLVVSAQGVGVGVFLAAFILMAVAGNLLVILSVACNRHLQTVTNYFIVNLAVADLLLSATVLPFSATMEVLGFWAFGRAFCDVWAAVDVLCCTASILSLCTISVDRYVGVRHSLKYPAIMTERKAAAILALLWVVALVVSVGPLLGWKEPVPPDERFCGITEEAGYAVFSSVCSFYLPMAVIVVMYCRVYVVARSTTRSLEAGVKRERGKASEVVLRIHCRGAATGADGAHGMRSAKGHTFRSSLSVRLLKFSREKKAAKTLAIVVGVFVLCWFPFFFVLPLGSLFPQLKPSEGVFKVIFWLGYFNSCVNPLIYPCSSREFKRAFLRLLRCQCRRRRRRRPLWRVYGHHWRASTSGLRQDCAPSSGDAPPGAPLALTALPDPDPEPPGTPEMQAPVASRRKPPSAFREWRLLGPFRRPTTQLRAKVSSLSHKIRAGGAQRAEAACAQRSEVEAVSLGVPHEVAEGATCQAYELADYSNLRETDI
T2 sequence (P35368 whole entry): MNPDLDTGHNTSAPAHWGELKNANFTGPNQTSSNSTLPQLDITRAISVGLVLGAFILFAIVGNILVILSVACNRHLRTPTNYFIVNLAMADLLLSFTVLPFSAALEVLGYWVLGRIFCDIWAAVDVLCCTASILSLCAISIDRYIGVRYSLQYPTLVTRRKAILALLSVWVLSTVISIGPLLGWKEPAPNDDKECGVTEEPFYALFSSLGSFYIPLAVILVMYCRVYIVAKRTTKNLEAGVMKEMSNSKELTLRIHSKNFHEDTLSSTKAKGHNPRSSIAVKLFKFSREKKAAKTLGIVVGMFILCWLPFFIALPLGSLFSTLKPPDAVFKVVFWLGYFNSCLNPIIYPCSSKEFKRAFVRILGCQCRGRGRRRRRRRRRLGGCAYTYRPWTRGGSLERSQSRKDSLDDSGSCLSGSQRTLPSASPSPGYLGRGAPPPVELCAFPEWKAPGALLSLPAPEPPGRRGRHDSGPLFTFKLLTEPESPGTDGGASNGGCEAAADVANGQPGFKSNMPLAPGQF

Sequence of Beta-1 adrenergic receptor (B0FL73 whole entry): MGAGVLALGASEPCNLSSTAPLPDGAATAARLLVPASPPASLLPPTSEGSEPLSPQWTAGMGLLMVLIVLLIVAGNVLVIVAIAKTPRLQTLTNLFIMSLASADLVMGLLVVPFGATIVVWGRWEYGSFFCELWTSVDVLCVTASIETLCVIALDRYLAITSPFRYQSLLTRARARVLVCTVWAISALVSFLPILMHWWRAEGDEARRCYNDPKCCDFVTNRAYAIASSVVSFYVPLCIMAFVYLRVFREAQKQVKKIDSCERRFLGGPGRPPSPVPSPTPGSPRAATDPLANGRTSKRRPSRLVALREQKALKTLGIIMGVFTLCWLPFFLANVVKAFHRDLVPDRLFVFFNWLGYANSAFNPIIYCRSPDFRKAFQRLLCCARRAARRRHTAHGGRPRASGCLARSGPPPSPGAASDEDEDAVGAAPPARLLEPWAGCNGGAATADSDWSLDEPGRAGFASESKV
Sequence of Beta-1 adrenergic receptor (Cavia porcellus) (B0FL73 1-467): as the sequence (B0FL73 whole entry) above
Sequence of Beta-2 adrenergic receptor (Q8K4Z4 whole entry): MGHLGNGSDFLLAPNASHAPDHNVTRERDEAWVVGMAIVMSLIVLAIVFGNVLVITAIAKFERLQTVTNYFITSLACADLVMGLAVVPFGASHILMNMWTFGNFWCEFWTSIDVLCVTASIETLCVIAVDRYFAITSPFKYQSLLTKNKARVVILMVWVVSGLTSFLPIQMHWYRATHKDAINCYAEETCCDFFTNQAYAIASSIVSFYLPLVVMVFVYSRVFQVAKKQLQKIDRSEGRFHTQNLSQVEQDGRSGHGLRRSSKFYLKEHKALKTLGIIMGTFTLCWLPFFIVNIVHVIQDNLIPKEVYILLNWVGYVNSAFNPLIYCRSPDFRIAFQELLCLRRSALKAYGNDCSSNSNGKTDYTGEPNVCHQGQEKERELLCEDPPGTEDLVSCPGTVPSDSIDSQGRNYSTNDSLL

- Kb [1]: > 10 µM
- Kb [2]: > 1000 nM
- pA2 [4]: < 5
- Change [9]: 2.7%
- pA2 [10]: 6.2
SMILES: CC(CCc1ccccc1)NCC(O)c1cc(C(N)=O)c2c(ccn2C)c1 (stereo not given)
- Change [3]: 34.6%
- MABP [5]: 166 mmHg
- Change [6]: -15%
- Change [7]: -13%
- HR [8]: 411 beats min-1
